High-throughput results from PubChem.
Rows were chosen to be rich in hits. Some 0.99% of all compounds tested hit in one or more screens of this group.
PME-1 inh = PME-1 (human) inhibition. Q9Y570. recombinant PME-1, FP-Rh probe fluorescence polarization. inhibition, % at 5.9 µM. 320,000 compounds, 0.53% hits. AID 2130;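 active means inhibition above the campaign mean of all compounds plus 3 SD, cut at about 26% in these data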;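 further: competitive labeling of PME-1 active site by serine hydrolase directed probe; inhibitors block probe labeling so polarization falls and inhibition rises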
LYPLA2 counter = counter-screen for PME1 inhibitors: inhibitors of human LYPLA2. O95372. recombinant LYPLA2, FP-Rh probe fluorescence polarization. inhibition, % at 5.9 µM. 320,000 compounds, 0.38% hits;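 active means inhibition above the screen-wide mean plus 3 SD, limit set per campaign, cut at about 26% in these data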
RBBP9 inh = inhibitors of human serine hydrolase RBBP9; recombinant RBBP9, FP-Rh probe fluorescence polarization; AID 1515; O75884; 220,000 compounds, 0.2% hits; inhibition, % at 7.94 µM;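 active means inhibition above the campaign mean of all tested compounds plus 3 SD, cut at about 14% in these data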
Target sequence (O75884 whole entry, looked up): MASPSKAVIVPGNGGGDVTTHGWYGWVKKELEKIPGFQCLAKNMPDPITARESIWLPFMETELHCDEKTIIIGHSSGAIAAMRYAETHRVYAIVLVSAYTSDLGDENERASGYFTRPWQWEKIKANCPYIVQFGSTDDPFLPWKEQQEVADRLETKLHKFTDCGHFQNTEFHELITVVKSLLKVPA
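System: RBBP9 protein | Quantity: 2.5 µM RBBP9 dispensing solution, before mixing | Reagent: FP-Rh probe, 375 nM dispensing solution | Timing: Enzyme-compound preincubation 30 min, then probe labeling 45 min, 25 °C | Measured by: Fluorescence polarization | Read-out: % inhibition | Replication: One well per compound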
Fam108B counter = counter-screen for RBBP9 inhibitors: inhibitors of mouse Fam108B; inhibition, % at 9.51 µM; recombinant Fam108B, FP-Rh probe fluorescence polarization; 300,000 compounds, 0.33% hits; AID 1947;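 active means inhibition above the screen mean inhibition plus 3 SD, computed separately per campaign, cut at about 18% in these data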;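 further: inhibitors lower polarization as less probe binds the enzyme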
LYPLA1 counter = counter-screen for PME1 inhibitors: inhibitors of human LYPLA1 | AID 2174 | 320,000 compounds, 0.16% hits | inhibition, % at 5.9 µM | O75608 | recombinant LYPLA1, FP-Rh probe fluorescence polarization;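 active means inhibition above the mean of all tested compounds plus 3 SD, set per campaign, cut at about 14% in these data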;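 further: inhibitors block serine hydrolase probe labeling of LYPLA1 so polarization falls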
LYPLA2 conf = LYPLA2 (human) inhibition, confirmation counter-screen; recombinant LYPLA2, FP-Rh probe fluorescence polarization; 1,100 compounds, 72% hits; shares compounds with LYPLA2 counter; AID 2232; inhibition, % at 5.9 µM;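 active means mean inhibition across replicates above the hit cutoff set in the primary screen, cut at about 26% in these data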;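 further: blocked labeling of the enzyme by serine hydrolase FP-Rh probe lowers polarization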
LYPLA2 ABPP = inhibitors of human LYPLA2 | inhibition, % at 20 µM | 150 compounds, 30% hits | shares compounds with LYPLA2 counter | rhLYPLA2 in mouse brain proteome, gel ABPP FP-Rh;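 active means inhibition of LYPLA2 enzyme probe labeling above about 50%, limit read from the data; inactive means inhibition below that limit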;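 further: loss of FP-Rh probe labeling of the LYPLA2 gel band measured as band density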
Of the large screens only hits and unclear results are named; the others gave an inactive call (follow-up assays come after a bar, where shown).

CCn1cc(C(C)NC(=O)Nc2ccc3c(c2)OCO3)c(C)n1 (stereo not drawn)	none
CC(=O)CSc1nnc(-c2ccc(S(=O)(=O)N3CCC(C)CC3)cc2)o1	none
Cc1ccc(C2CC(C(F)(F)F)n3nc(C(=O)NCC4CCCO4)cc3N2)cc1 (stereo not drawn)	none (no result: PME-1 inh, LYPLA2 counter, Fam108B counter, LYPLA1 counter)
COc1cc(OC)c(NC(=S)Nc2cccc(C(C)=O)c2)cc1Cl	none
N#Cc1ccc2ccn(CC(=O)NC3CCCCC3)c2c1	none
COc1ccc(C(=O)N2CCc3cc(OC)c(OC)cc3C2)cc1OC	none
CCOC(=O)c1ccc(NC(=S)N2CCCC2c2ccc(OC)c(OC)c2)cc1 (stereo not drawn)	LYPLA2 counter 30.3 | LYPLA2 conf inactive
CC(NCc1ccc(OCc2ccc(Cl)cc2)cc1)C(O)c1ccccc1 (stereo not drawn)	LYPLA2 counter 39 | LYPLA2 conf 38
CN(C(=O)c1ccc(NC(=O)Cc2ccc(NC(=O)C3CCCN(C(=O)C4CCCCC4)C3)cc2)cc1)C1CC1 (stereo not drawn)	LYPLA2 counter 57 (no result: RBBP9 inh, Fam108B counter) | LYPLA2 conf 51 | LYPLA2 ABPP inactive
CCCC(=O)N=C1SC2CS(=O)(=O)CC2N1c1ccc(-c2nc3ccc(C)cc3s2)cc1 (stereo not drawn)	none
COc1ccc(Br)cc1CN(C)C(=O)CNC(=O)c1ccc2ccccc2c1	none (no result: RBBP9 inh)
C(=N\Nc1nc2ccccc2[nH]1)/c1cccc2nccnc12	none
CCOc1ccc(NC(=S)Nc2ccc(OCC)cc2)cc1	none
CC(C)CN(CC(C)C)C(=O)c1cccc(S(=O)(=O)N2CCc3ccccc32)c1	none
COc1ccc(S(=O)(=O)Nc2cc(SCC(=O)O)c(O)c3ccccc23)cc1	LYPLA2 counter 28 (no result: RBBP9 inh) | LYPLA2 conf 28
CC(C)/C=C/CN1CCC(Oc2ccc(C(=O)N3CCCC3)cc2)CC1	LYPLA2 counter 59.8 (no result: RBBP9 inh) | LYPLA2 conf inactive
CSc1cccc(CN2CCC(Oc3ccc(C(=O)N4CCCCC4)cc3)CC2)c1	LYPLA2 counter 31.4 (no result: RBBP9 inh) | LYPLA2 conf inactive
CN(C(=O)c1ccc(NC(=O)Cc2ccc(NC(=O)C3CCCN(C(=O)c4ccccc4)C3)cc2)cc1)C1CC1 (stereo not drawn)	LYPLA2 counter 63 (no result: RBBP9 inh, Fam108B counter) | LYPLA2 conf 60 | LYPLA2 ABPP inactive
O=C1CCCC2=C1C(c1ccsc1)CC(=O)N2c1ccccc1F (stereo not drawn)	none
CCOC(=O)C1CCN(C2=NC(=O)/C(=C/c3ccc(Cl)cc3)S2)CC1	LYPLA2 counter 31 (no result: RBBP9 inh) | LYPLA2 conf 35
